# What was measured:
# [1] = target: Fatty acid synthase (Homo sapiens, UniProt P49327); experiment: Inhibition of human FAS assessed as synthesis of long chain fatty acids from malonyl CoA after 60 mins by fluorescence assay
# Outline: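 FAS enzyme prepared from HeLa cells, in enzyme buffer (20 mM K phosphate, 1 mM EDTA, 1 mM DTT, 5% glycerol, pH 7.4). It was preincubated 60 min at 37 °C with compound (0.1% DMSO), 326 µM NADPH and 60 µM acetyl CoA in 100 mM K phosphate, 1 mM EDTA, 1 mM DTT, pH 7.0. The reaction was started with 200 µM malonyl CoA. NADPH consumption was read at 340 nm over 10 min, and the slope (Vmax) was taken.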
# [2] = target: Beta-1 adrenergic receptor (Homo sapiens) (UniProt P08588); experiment: Binding affinity to human beta1 adrenergic receptor at 10 uM by radioligand binding assay
# Sequence of Beta-1 adrenergic receptor (Homo sapiens) (P08588 whole entry, looked up): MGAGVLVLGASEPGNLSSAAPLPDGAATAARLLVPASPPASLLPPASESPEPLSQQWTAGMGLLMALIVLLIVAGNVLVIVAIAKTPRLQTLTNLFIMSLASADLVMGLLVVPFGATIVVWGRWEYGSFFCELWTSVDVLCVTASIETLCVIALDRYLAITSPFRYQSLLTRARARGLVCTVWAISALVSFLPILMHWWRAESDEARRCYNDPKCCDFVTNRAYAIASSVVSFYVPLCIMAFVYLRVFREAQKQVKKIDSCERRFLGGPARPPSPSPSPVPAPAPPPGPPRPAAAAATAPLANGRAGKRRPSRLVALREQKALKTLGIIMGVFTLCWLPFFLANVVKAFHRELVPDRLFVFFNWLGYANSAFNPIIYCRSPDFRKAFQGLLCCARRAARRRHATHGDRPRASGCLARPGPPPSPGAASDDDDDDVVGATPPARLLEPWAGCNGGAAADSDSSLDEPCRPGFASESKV
# [3] = AUC (0 to infinity) in Han/Wistar rat at 4 mg/kg, po; format: ADME, organism-based; parameters: time infinity, dose 4 mg/kg, route oral; details: plasma
# Outline: (§1)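 Male Han/Wistar rats were dosed orally. Compound levels were measured in plasma, and in brain and CSF at 2 h.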
# [4] = organism: Rattus norvegicus; experiment: Binding affinity to rat rolipram binding site at 10 uM by radioligand binding assay
# [5] = test system: Liver microsomes; experiment: Metabolic stability in human liver microsomes; format: ADME, Microsome
# [6] = target: Adenosine receptor A1 (Homo sapiens) (UniProt P30542); experiment: Binding affinity to human adenosine A1 receptor at 10 uM by radioligand binding assay
# [7] = target: Cytochrome P450 1A2 (Homo sapiens, UniProt P05177); experiment: Inhibition of human CYP1A2; format: ADME
# Sequence of Cytochrome P450 1A2 (P05177 whole entry): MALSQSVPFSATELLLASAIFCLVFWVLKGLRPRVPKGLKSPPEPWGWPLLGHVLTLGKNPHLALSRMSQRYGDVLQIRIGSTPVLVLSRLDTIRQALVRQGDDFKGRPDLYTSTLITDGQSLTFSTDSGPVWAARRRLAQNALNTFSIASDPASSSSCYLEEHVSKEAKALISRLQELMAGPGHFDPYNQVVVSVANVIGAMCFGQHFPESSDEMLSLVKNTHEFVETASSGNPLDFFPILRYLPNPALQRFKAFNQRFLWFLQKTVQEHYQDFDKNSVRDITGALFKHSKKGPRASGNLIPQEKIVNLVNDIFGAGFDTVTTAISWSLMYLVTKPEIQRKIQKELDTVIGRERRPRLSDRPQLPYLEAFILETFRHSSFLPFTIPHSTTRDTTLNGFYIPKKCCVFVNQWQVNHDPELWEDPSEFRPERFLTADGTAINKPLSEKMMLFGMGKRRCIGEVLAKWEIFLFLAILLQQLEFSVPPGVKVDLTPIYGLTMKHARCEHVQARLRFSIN
# [8] = target: Muscarinic acetylcholine receptor M3 (Homo sapiens) (UniProt P20309); experiment: Binding affinity to human muscarinic M3 receptor at 10 uM by radioligand binding assay
# [9] = target: Acetylcholine receptor subunit alpha (Homo sapiens) (UniProt P02708); experiment: Binding affinity to human bungrotoxin binding site of nicotinic acetylcholine receptor alpha1 at 10 uM by radioligand binding assay
# [10] = Cmax in Han/Wistar rat at 4 mg/kg, po; format: ADME, organism-based; parameters: dose 4 mg/kg, route oral; details: in vivo; outline: as §1
# [11] = target: Cytochrome P450 3A4 (Homo sapiens, UniProt P08684); experiment: Inhibition of human CYP3A4; format: ADME
# [12] = target: Prostaglandin E2 receptor EP4 subtype (Homo sapiens) (UniProt P35408); experiment: Binding affinity to human EP4 receptor at 10 uM by radioligand binding assay
# [13] = organism: Rattus norvegicus; experiment: Binding affinity to rat ATP-sensitive potassium channel at 10 uM by radioligand binding assay
# [14] = target: Mu-type opioid receptor (Homo sapiens) (UniProt P35372); experiment: Binding affinity to human MOP receptor at 10 uM by radioligand binding assay
# [15] = target: Cytochrome P450 2C19 (Homo sapiens, UniProt P33261); experiment: Inhibition of human CYP2C19; format: ADME
# [16] = target: Sodium-dependent noradrenaline transporter (Homo sapiens) (UniProt P23975); experiment: Binding affinity to human NET at 10 uM by radioligand binding assay
# [17] = organism: Rattus norvegicus; experiment: Binding affinity to rat agonist site of GABA-A receptor at 10 uM by radioligand binding assay
# [18] = Volume of distribution at steady state in iv dosed Han/Wistar rat; format: ADME, organism-based; details: in vivo, read-out: Vdss
# Outline: (§2)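 Male Han/Wistar rats were dosed intravenously.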
# [19] = organism: Rattus norvegicus; experiment: Binding affinity to rat sigma 2 receptor at 10 uM by radioligand binding assay
# [20] = target: Fatty acid synthase (Mus musculus, UniProt P19096); experiment: Inhibition of FAS in mouse N42 cells assessed as [14C]-acetate incorporation after 4 hrs by scintillation counting; format: cell-based
# Outline: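 Immortalized clonal neuronal mouse hypothalamic N-42 cells were exposed to compound for 60 min at 37 °C, then to 14C-acetate (10^6 dpm) for 4 h at 37 °C. Lipids were extracted with chloroform/methanol and the lower phase was evaporated. Incorporated radioactivity was measured by scintillation counting.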
# [21] = target: Glutamate NMDA receptor (Rattus norvegicus) (UniProt P35439+Q00959+Q00960+Q00961+Q62645+Q8VHN2+Q9R1M7); experiment: Binding affinity to rat NMDA receptor at 10 uM by radioligand binding assay; format: protein-complex assay
# [22] = target: hERG (KCNH2) (Homo sapiens, UniProt Q12809); experiment: Binding affinity to human ERG at 10 uM by radioligand binding assay
# [23] = target: Alpha-2A adrenergic receptor (Homo sapiens) (UniProt P08913); experiment: Binding affinity to human adrenergic alpha2A receptor at 10 uM by radioligand binding assay
# Sequence of Alpha-2A adrenergic receptor (Homo sapiens) (P08913 whole entry): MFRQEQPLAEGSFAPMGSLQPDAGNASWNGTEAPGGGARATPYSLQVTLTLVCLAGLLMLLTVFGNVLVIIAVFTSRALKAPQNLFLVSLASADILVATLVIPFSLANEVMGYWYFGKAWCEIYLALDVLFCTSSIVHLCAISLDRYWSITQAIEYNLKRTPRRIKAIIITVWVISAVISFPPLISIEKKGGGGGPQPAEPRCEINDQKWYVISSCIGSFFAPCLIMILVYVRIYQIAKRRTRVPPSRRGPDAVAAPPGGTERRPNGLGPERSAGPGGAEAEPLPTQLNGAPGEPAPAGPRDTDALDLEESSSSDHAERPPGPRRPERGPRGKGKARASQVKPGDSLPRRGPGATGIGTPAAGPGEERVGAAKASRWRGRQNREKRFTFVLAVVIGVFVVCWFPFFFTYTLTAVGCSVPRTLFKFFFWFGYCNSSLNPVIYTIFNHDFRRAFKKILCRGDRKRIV
# [24] = Oral bioavailability in Han/Wistar rat at 4 mg/kg; format: ADME, organism-based; details: in vivo; outline: as §1
# [25] = Clearance in iv dosed Han/Wistar rat; format: ADME, organism-based; details: in vivo; outline: as §2
# [26] = Drug level in Han/Wistar rat brain at 4 mg/kg, po after 2 hrs; format: ADME, organism-based; parameters: dose 4 mg/kg, route oral; details: read-out: Drug uptake; outline: as §1
# [27] = target: Histamine H1 receptor (Homo sapiens) (UniProt P35367); experiment: Binding affinity to human histamine H1 receptor at 10 uM by radioligand binding assay
# [28] = organism: Mus musculus; experiment: Binding affinity to mouse phorbol ester receptor at 10 uM by radioligand binding assay
# [29] = target: Alpha-1B adrenergic receptor (Rattus norvegicus) (UniProt P15823); experiment: Binding affinity to rat adrenergic Alpha-1B receptor at 10 uM by radioligand binding assay
# [30] = target: Cytochrome P450 2D6 (Homo sapiens, UniProt P10635); experiment: Inhibition of human CYP2D6; format: ADME
# Sequence of Cytochrome P450 2D6 (P10635 whole entry): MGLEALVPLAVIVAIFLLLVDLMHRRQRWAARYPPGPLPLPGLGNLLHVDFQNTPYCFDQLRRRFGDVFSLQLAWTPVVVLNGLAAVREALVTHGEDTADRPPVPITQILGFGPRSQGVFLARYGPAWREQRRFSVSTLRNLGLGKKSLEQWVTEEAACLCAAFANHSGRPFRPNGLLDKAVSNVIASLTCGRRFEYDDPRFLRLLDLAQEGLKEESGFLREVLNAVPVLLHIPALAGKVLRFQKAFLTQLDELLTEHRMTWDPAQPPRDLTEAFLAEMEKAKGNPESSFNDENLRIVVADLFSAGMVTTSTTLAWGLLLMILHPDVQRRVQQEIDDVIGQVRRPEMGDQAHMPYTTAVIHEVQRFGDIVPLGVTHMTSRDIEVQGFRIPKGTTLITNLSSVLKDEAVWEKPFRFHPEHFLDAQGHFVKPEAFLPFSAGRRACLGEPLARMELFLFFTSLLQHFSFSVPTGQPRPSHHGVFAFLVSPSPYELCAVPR
# [31] = Drug level in Han/Wistar rat cerebrospinal fluid at 4 mg/kg, po after 2 hrs; format: ADME, organism-based; parameters: dose 4 mg/kg, route oral; details: read-out: Drug uptake; outline: as §1
# [32] = organism: Rattus norvegicus; experiment: Binding affinity to rat dihydropyridine binding site of calcium channel L-type at 10 uM by radioligand binding assay
# [33] = organism: Rattus norvegicus; experiment: Binding affinity to rat GABA-A receptor at 10 uM by radioligand binding assay
# [34] = target: D(1A) dopamine receptor (Homo sapiens) (UniProt P21728); experiment: Binding affinity to human dopamine D1 receptor at 10 uM by radioligand binding assay
# Sequence of D(1A) dopamine receptor (Homo sapiens) (P21728 whole entry): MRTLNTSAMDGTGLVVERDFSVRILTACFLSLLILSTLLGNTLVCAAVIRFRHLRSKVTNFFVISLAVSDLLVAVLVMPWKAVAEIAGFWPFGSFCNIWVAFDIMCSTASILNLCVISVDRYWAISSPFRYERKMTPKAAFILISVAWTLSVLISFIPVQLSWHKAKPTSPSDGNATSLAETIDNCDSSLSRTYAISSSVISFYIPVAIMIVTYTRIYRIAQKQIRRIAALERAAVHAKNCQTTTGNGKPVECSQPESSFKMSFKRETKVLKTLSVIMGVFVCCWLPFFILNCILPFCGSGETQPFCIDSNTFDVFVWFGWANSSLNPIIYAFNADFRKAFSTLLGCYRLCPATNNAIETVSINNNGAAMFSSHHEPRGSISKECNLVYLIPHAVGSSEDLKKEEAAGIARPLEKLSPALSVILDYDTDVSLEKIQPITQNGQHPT
# [35] = organism: Rattus norvegicus; experiment: Binding affinity to rat sodium channel site 2 at 10 uM by radioligand binding assay
# [36] = Half life in Han/Wistar rat at 4 mg/kg, po; format: ADME, organism-based; parameters: dose 4 mg/kg, route oral; details: in vivo; outline: as §1
# [37] = test system: Liver microsomes; experiment: Metabolic stability in rat liver microsomes; format: ADME, Microsome
# [38] = target: D(2) dopamine receptor (Homo sapiens) (UniProt P14416); experiment: Binding affinity to human dopamine D2short receptor at 10 uM by radioligand binding assay
# [39] = target: Sigma non-opioid intracellular receptor 1 (Homo sapiens) (UniProt Q99720); experiment: Binding affinity to human sigma 1 receptor at 10 uM by radioligand binding assay
# [40] = Permeability across human Caco2 cells; format: ADME, cell-based; details: Caco-2, read-out: permeability
# [41] = Tmax in Han/Wistar rat at 4 mg/kg, po; format: ADME, organism-based; parameters: dose 4 mg/kg, route oral; details: in vivo; outline: as §1
# [42] = target: Cytochrome P450 2C9 (Homo sapiens, UniProt P11712); experiment: Inhibition of human CYP2C9; format: ADME
# [43] = target: Pyroglutamylated RF-amide peptide receptor (Homo sapiens) (UniProt Q96P65); experiment: Binding affinity to human GPR103 receptor at 10 uM by radioligand binding assay
# [44] = test system: U937 (Homo sapiens); experiment: Cytotoxicity against human U937 cells up to 30 uM by LDH release assay
# [45] = organism: Homo sapiens; experiment: Liver blood flow human; format: ADME, organism-based
# [46] = target: Alpha-1A adrenergic receptor (Rattus norvegicus) (UniProt P43140); experiment: Binding affinity to rat adrenergic alpha1A receptor at 10 uM by radioligand binding assay
# [47] = organism: Rattus norvegicus; experiment: Binding affinity to rat central imidazoline I2 receptor at 10 uM by radioligand binding assay
# [48] = Aqueous solubility of compound at pH 7.4; format: physicochemical; details: buffer
# [49] = target: Adenosine receptor A2a (Homo sapiens) (UniProt P29274); experiment: Binding affinity to human adenosine A2A receptor at 10 uM by radioligand binding assay
# [50] = target: Beta-2 adrenergic receptor (Homo sapiens) (UniProt P07550); experiment: Binding affinity to human adrenergic beta2 receptor at 10 uM by radioligand binding assay
# [51] = target: Muscarinic acetylcholine receptor M2 (Homo sapiens) (UniProt P08172); experiment: Binding affinity to human muscarinic M2 receptor at 10 uM by radioligand binding assay
# [52] = Plasma protein binding in rat; format: ADME, cell-free; details: read-out: PPB (converted)
# [53] = organism: Rattus norvegicus; experiment: Liver blood flow rat; format: ADME, organism-based
# Sequence of Fatty acid synthase (Homo sapiens, UniProt P49327) (P49327 whole entry): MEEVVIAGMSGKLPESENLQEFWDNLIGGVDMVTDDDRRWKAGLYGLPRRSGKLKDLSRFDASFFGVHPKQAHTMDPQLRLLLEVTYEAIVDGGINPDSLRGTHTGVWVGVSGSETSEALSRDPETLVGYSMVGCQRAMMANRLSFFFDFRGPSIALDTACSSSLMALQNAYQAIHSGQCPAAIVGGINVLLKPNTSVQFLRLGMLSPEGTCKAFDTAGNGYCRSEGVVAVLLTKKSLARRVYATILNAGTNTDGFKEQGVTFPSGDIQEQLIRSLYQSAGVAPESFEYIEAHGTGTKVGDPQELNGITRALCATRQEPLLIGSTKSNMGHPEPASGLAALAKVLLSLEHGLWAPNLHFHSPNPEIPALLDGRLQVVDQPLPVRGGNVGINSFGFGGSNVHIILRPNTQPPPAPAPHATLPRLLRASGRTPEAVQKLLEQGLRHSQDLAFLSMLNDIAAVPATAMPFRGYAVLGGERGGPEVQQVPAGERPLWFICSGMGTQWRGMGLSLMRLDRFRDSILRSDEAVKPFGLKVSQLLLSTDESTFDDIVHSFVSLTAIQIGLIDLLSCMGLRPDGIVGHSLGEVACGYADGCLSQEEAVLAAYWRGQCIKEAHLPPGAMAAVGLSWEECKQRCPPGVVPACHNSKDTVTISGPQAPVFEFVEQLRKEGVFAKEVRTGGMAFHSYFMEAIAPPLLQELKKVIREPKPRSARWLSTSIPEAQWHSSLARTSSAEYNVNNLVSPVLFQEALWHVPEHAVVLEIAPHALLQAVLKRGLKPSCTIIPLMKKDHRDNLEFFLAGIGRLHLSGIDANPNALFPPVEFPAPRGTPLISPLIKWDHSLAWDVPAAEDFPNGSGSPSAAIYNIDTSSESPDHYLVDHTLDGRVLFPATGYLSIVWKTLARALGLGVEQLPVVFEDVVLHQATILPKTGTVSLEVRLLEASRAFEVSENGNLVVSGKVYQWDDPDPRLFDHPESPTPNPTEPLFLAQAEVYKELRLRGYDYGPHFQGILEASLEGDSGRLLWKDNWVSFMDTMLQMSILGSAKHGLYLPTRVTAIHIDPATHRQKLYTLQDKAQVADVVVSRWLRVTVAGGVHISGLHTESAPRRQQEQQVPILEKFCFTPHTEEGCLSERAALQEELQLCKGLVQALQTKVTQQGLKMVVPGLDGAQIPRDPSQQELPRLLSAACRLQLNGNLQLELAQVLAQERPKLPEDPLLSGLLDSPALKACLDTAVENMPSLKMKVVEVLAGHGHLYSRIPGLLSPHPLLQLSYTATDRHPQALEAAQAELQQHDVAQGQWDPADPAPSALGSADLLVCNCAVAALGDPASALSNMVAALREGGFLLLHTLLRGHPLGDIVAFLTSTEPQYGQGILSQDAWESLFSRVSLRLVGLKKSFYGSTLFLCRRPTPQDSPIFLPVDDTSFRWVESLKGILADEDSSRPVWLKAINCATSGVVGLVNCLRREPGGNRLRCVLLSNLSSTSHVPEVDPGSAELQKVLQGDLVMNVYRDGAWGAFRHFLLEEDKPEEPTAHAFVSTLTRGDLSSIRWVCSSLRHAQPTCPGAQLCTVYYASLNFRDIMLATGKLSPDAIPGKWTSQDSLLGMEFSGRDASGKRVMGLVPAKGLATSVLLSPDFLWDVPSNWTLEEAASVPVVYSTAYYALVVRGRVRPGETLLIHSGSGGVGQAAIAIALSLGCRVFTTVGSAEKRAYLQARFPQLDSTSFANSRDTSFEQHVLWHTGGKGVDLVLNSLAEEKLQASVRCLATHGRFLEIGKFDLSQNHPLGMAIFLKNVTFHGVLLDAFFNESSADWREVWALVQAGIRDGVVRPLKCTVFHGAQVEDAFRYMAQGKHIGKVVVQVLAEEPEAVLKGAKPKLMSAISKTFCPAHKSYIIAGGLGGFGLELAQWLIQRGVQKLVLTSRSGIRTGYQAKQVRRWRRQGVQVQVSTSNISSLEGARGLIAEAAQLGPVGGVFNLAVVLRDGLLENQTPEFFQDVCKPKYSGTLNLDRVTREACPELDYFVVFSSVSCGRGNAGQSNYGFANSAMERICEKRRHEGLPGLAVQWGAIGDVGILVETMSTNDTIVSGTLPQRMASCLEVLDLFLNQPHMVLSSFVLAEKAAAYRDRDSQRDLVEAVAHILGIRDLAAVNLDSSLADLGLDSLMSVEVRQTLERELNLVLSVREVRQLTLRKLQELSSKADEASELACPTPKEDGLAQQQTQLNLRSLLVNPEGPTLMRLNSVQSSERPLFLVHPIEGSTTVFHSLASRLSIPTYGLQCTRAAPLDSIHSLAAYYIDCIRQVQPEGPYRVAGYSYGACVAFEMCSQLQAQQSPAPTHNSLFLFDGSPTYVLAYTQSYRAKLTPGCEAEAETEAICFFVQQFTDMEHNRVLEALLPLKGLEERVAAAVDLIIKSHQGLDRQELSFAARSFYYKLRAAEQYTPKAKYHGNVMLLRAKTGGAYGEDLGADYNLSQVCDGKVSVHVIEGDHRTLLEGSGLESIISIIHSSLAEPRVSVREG
compound,measurement,setting,value
CN(C)CCCCCC(=O)N[C@H]1CC[C@@H](C(=O)N(C)c2ccc(-c3nc4ccccc4[nH]3)cc2)C1,IC50,[1],700 nM
CCNC(=O)N[C@H]1CC[C@@H](C(=O)N(C)c2ccc(-c3nc4ccccc4n3C)cc2)C1,IC50,[1],1400 nM
CN(C)CCCCCC(=O)N[C@H]1CC[C@@H](C(=O)N(C)c2ccc(-c3nc4ccccc4n3C)cc2)C1,IC50,[1],2400 nM
CC(=O)N[C@H]1CC[C@@H](C(=O)N(C)c2ccc(-c3nc4ccccc4o3)cc2)C1,IC50,[1],200 nM
CCCC(=O)N[C@H]1CC[C@@H](C(=O)N(C)c2ccc(-c3nc4ccccc4o3)cc2)C1,IC50,[1],420 nM
CN(C(=O)[C@@H]1CC[C@H](NC(=O)C(F)F)C1)c1ccc(-c2nc3ccccc3o2)cc1,IC50,[1],270 nM
COCC(=O)N[C@H]1CC[C@@H](C(=O)N(C)c2ccc(-c3nc4ccccc4o3)cc2)C1,IC50,[1],910 nM
CCNC(=O)N[C@H]1CC[C@@H](C(=O)N(C)c2ccc(-c3nc4ccccc4o3)cc2)C1,IC50,[1],530 nM
CN(C)C(=O)N[C@H]1CC[C@@H](C(=O)N(C)c2ccc(-c3nc4ccccc4o3)cc2)C1,IC50,[1],280 nM
CN(C)CCCCCC(=O)N[C@H]1CC[C@@H](C(=O)N(C)c2ccc(-c3nc4ccccc4o3)cc2)C1,IC50,[1],580 nM
CCC(=O)N[C@H]1CC[C@@H](C(=O)N(C)c2ccc(-c3nc4ccccc4o3)cc2)C1 [BI 99179],inhibition,[2],4%
same,AUC(0-inf),[3],9.35 µM·h
same,inhibition,[4],17%
same,Stability,[5],Stable
same,inhibition,[6],-7%
same,IC50,[7],> 10 µM
same,inhibition,[8],-6%
same,inhibition,[9],9%
same,Cmax,[10],2110 nM
same,IC50,[1],79 nM
same,IC50,[11],> 10 µM
same,inhibition,[12],9%
same,inhibition,[13],12%
same,inhibition,[14],0%
same,IC50,[15],> 10 µM
same,inhibition,[16],9%
same,inhibition,[17],4%
same,Vd,[18],1.6 L/kg
same,inhibition,[19],13%
same,IC50,[20],600 nM
same,inhibition,[21],-1%
same,inhibition at 10 µM,[22],-5%
same,inhibition,[23],2%
same,bioavailability,[24],46%
same,clearance,[25],8.2 mL/min/kg
same,concentration at 2 h,[26],1300 nM
same,inhibition,[27],13%
same,inhibition,[28],6%
same,inhibition,[29],4%
same,IC50,[30],> 10 µM
same,concentration at 2 h,[31],50 nM
same,inhibition,[32],7%
same,inhibition,[33],8%
same,inhibition,[34],7%
same,inhibition,[35],1%
same,half-life,[36],180 min
same,Stability,[37],Stable
same,inhibition,[38],5%
same,inhibition,[39],-2%
same,Papp,[40],94 ×10⁻⁶ cm/s
same,Tmax,[41],30 min
same,IC50,[42],> 10 µM
same,inhibition,[43],-1%
same,Activity,[44],Non-toxic
same,QH,[45],< 26%
same,inhibition,[46],17%
same,inhibition,[47],19%
same,solubility,[48],5 µg/mL
same,inhibition,[49],10%
same,inhibition,[50],0%
same,inhibition,[51],10%
same,fraction unbound,[52],0.024
same,QH,[53],< 27%
CCC(=O)N[C@@H]1CC[C@H](C(=O)N(C)c2ccc(-c3nc4ccccc4o3)cc2)C1 [BI 99990],IC50,[1],> 3000 nM
C/C=C/C/C=C/CCC(=O)[C@H]1O[C@H]1C(N)=O [CERULENIN],IC50,[1],5800 nM

# Reference: ChEMBL document CHEMBL1833814 (Bioorg Med Chem Lett, 2011)
